# Experimental data reported in PMC5305809 (ACS chemical biology, 2016).
# Assays:
# [1] = test system: Jurkat cells; experiment: Global fatty acylation by metabolic labeling; type: cell-based; conditions: 25 μM inhibitor, 15 hrs
# [2] = test system: Jurkat cells; experiment: Western blot for global protein lysine acetylation; type: cell-based; conditions: Jurkat cells treated with 25 μM HDAC inhibitor
# Outline: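 Jurkat cells in RPMI 1640 with 10% FBS, exposed to test compound (25 μM) for 15 hrs. Cells lysed in 4% SDS buffer with protease inhibitor cocktail and nuclease, protein quantified by BCA.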
# [3] = test system: HeLa cells; experiment: Global fatty acylation by metabolic labeling; type: cell-based
# Outline: (§1)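 Cells grown in DMEM with 10% FBS at 37 °C, 5% CO2. They were pretreated with test compound or DMSO, then cultured with Alk12, an alkyne myristic acid analogue, for metabolic labeling. Labeled proteins were clicked to BODIPY-azide and precipitated. Cysteine acylation was removed with 0.5 M hydroxylamine pH 8.0 at 95 °C for 7 min. Read-out was in-gel fluorescence after SDS-PAGE.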
# [4] = test system: MDA-MB 231 cells; experiment: Global fatty acylation by metabolic labeling; type: cell-based
# Outline: as §1
# [5] = test system: HEK-293T cells; experiment: Global fatty acylation by metabolic labeling; type: cell-based, human
# Outline: as §1
# [6] = target: T1, HDAC8 (Homo sapiens, UniProt Q9BY41); experiment: HDAC8 kinetics assay on H3K9 acyl peptides; type: biochemical; conditions: for kcat/Km: from slope of linear plot where kcat ND
# T1 sequence (Q9BY41 1-377): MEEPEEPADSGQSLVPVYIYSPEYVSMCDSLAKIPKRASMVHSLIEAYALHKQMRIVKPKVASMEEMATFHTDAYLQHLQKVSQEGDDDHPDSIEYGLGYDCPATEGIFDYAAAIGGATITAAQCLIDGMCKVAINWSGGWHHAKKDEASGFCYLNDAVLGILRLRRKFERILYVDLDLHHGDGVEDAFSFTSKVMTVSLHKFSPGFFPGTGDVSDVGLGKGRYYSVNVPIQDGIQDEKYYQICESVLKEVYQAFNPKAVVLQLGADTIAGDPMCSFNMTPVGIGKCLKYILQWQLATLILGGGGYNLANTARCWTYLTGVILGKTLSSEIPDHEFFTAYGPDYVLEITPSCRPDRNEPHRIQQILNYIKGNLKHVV
# [7] = recombinant HDAC8 from E. coli, 1 μM, 37 °C, 1 hr, pH 8, duplicate, ± S.D.
# [8] = recombinant HDAC8 from Sf9 insect cells
# [9] = recombinant HDAC8 from E. coli, 1 μM, 37 °C, 1 hr, pH 8, duplicate, ± S.D., SD
Compound,global protein lysine fatty acylation vs control (Alk12 labeling) [1],global lysine acetylation level (Western blot) [2],"Km [6, 7] [µM]","Km [6, 9] [µM]","kcat [6, 9] [S^−1]",other results
Nc1ccccc1NC(=O)c1ccc(CNc2nccc(-c3cccnc3)n2)cc1 [Mocetinostat],only PCI-34051-treated Jurkat cells exhibited enhanced global protein lysine fatty acylation,did not noticeably increase protein lysine acetylation,,,,
COc1ccc(Cn2ccc3ccc(C(=O)NO)cc32)cc1 [PCI-34051],exhibited enhanced global protein lysine fatty acylation,did not noticeably increase protein lysine acetylation,,,,fatty acylation vs DMSO control (Alk12 labeling) [3]: slightly increased fatty acylation; fatty acylation vs DMSO control (Alk12 labeling) [4]: slightly increased fatty acylation; fatty acylation vs DMSO control (Alk12 labeling) [5]: slightly increased fatty acylation
Cc1[nH]c2ccccc2c1CCNCc1ccc(/C=C/C(=O)NO)cc1 [Panobinostat],much lower than the control,predominantly increased the acetylation of protein bands around 55 kDa,,,,
O=C(CCCCCCC(=O)Nc1ccccc1)NO [SAHA],much lower than the control,predominantly increased the acetylation of protein bands around 55 kDa,,,,
KQTARKSTGGWW [Acetyl H3K9],,,> 600,,,"Km [6, 8]: > 300 µM; kcat/Km [6, 8]: 480.8 ^b S^−1.M^−1"
KQTARKSTGGWW [Butyryl H3K9],,,> 200,,,
KQTARKSTGGWW [Dodecanoyl H3K9],,,,69.5 ± 10.1,0.0123 ± 0.0013,
KQTARKSTGGWW [Myristoyl H3K9],,,~16,15.8 ± 5.1,0.0019 ± 0.0003,"demyristoylation catalytic efficiency relative to deacetylation ([6]; HDAC8 purified from Sf9 insect cells, myristoyl- vs acetyl-H3K9): > 2 times; Km [6, 8]: 60.5 µM; kcat [6, 8]: 0.0755 ^b S^−1; kcat/Km [6, 8]: 1,246 ^b S^−1.M^−1"
KQTARKSTGGWW [Octanoyl H3K9],,,,146 ± 10.3,0.0202 ± 0.0005,
KQTARKSTGGWW [Palmitoyl H3K9],,,,18.3 ± 7.4,0.0005 ± 0.00007,
